A short description of data set [1]: Cytotoxicity against HEL cells assessed as alteration of cell morphology after 3 days by microscopic analysis. The data set is classed as toxicity, cell-based. The conditions noted are these: human. In a few lines:
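HEL cell cultures were checked by microscopy for compound cytotoxicity, reported as MCC. The highest concentration tested was […].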

The test system of a further data set is Human adenovirus 2. The data set can be described thus: Antiviral activity against Human adenovirus 2 infected in HEL cells assessed as inhibition of virus-induced cytopathicity. The data set is classed as functional, cell-based. The conditions noted are these: Human mastadenovirus C. (In general: Cytopathic effects are the visible damage that an infection or toxin causes in cultured cells.)

Data set [2] relates to Vaccinia virus. In words: Antiviral activity against Vaccinia virus infected in HEL cells assessed as inhibition of virus-induced cytopathicity. Format: functional, cell-based. The conditions noted are these: Orthopoxvirus vaccinia.
The subject of data set [3] is Vaccinia virus. In words: Potency index, ratio of cidofovir EC50 against Vaccinia virus infected in HEL cells to compound EC50 against Vaccinia virus infected in HEL cells. Format: functional, Orthopoxvirus vaccinia.
In data set [4] the test system is Vaccinia virus. The data set can be described thus: Potency index, ratio of brivudin EC50 against Vaccinia virus infected in HEL cells to compound EC50 against Vaccinia virus infected in HEL cells. The data set is classed as functional, Orthopoxvirus vaccinia.

The EC50 is the concentration that produces a half-maximal response. Turning to `Cn1c(=O)n(O)c(=O)c2cc(-c3cn(Cc4ccccc4)nn3)ccc21`, the MCC at 72 h in data set [1] was greater than 100 µM. Further, the EC50 with Human adenovirus 2 and with Vaccinia virus [2] was greater than 100 µM each time.
`Nc1ccn(C[C@@H](CO)OCP(=O)(O)O)c(=O)n1` [CIDOFOVIR]: the MCC at 72 h in data set [1] was greater than 250 µM. The EC50 with Human adenovirus 2 worked out at 10 µM; with Vaccinia virus [2], 25 µM.
Turning to `Nc1ccn([C@H]2CC[C@@H](CO)O2)c(=O)n1` [ZALCITABINE], in data set [1], the MCC at 72 h is greater than 250 µM. In addition, in the data set on Human adenovirus 2, the EC50 amounted to 7.2 µM.
As for `Cn1c(=O)n(O)c(=O)c2cc(-c3cn(Cc4ccc(F)cc4)nn3)ccc21`, in data set [1], the MCC at 72 h is greater than 100 µM. Also, the EC50 in the data set on Human adenovirus 2 and with Vaccinia virus [2] was greater than 100 µM in each case.
Regarding `CCn1c(=O)n(O)c(=O)c2cc(-c3cn(Cc4cccc(F)c4)nn3)ccc21`, the MCC at 72 h in data set [1] is greater than 100 µM. Also, the values for the EC50 in the data set with Human adenovirus 2 and in the data set with Vaccinia virus [2] were 13 µM and greater than 100 µM, respectively.
For `Cc1cn([C@H]2C[C@H](F)[C@@H](CO)O2)c(=O)[nH]c1=O` [ALOVUDINE], the MCC at 72 h in data set [1] was greater than 250 µM. Moreover, the EC50 in the data set with Human adenovirus 2 was 10 µM.
Regarding `Cn1c(=O)n(O)c(=O)c2cc(-c3cn(Cc4ccc(C#N)cc4)nn3)ccc21`, the MCC at 72 h in data set [1] is greater than 100 µM. Besides, the EC50 with Human adenovirus 2 and in the data set on Vaccinia virus [2] was greater than 100 µM in each case.
For `CCn1c(=O)n(O)c(=O)c2cc(-c3cn(Cc4ccccc4)nn3)ccc21`, in data set [1], the MCC at 72 h was greater than 100 µM. Besides, the EC50 in the data set on Human adenovirus 2 is 12 µM; in the data set with Vaccinia virus [2] it was greater than 100 µM.
For `Cn1c(=O)n(O)c(=O)c2cc(-c3cn(Cc4c(Cl)cccc4Cl)nn3)ccc21`, the MCC at 72 h in data set [1] is greater than 100 µM. Further, the EC50 with Human adenovirus 2 and in the data set on Vaccinia virus [2] was greater than 100 µM each time.
In the case of `CCn1c(=O)n(O)c(=O)c2cc(-c3cn(Cc4cc(F)ccc4F)nn3)ccc21`, the MCC at 72 h in data set [1] worked out at 20 µM. Besides, the EC50 in the data set on Human adenovirus 2 and with Vaccinia virus [2] was greater than 100 µM each time.
As to `Cn1c(=O)n(O)c(=O)c2cc(-c3cn(Cc4ccccc4F)nn3)ccc21`, in data set [1], the MCC at 72 h was greater than 100 µM. For the same molecule, the EC50 in the data set on Human adenovirus 2 and in the data set with Vaccinia virus [2] was greater than 100 µM throughout.
`CCn1c(=O)n(O)c(=O)c2cc(-c3cn(Cc4ccc(F)cc4F)nn3)ccc21`: the MCC at 72 h in data set [1] is 20 µM. The EC50 in the data set with Human adenovirus 2 and with Vaccinia virus [2] was greater than 100 µM each time.
`Cn1c(=O)n(O)c(=O)c2cc(-c3cn(Cc4ccc([N+](=O)[O-])cc4)nn3)ccc21`: the MCC at 72 h in data set [1] is greater than 100 µM. For the same molecule, the results for the EC50 with Human adenovirus 2 and in the data set on Vaccinia virus [2] were greater than 100 µM and 2.4 µM, respectively.
In the case of `CCn1c(=O)n(O)c(=O)c2cc(-c3cn(Cc4c(F)cccc4F)nn3)ccc21`, in data set [1], the MCC at 72 h was greater than 100 µM. For the same molecule, the EC50 is 8 µM with Human adenovirus 2 and greater than 100 µM with Vaccinia virus [2].
In the case of `CCn1c(=O)n(O)c(=O)c2cc(-c3cn(Cc4c(Cl)cccc4Cl)nn3)ccc21`, the MCC at 72 h in data set [1] is greater than 100 µM. In addition, the EC50 with Human adenovirus 2 and with Vaccinia virus [2] was greater than 100 µM in each case.
Regarding `CCn1c(=O)n(O)c(=O)c2cc(-c3cn(Cc4ccc(OC)cc4)nn3)ccc21`, in data set [1], the MCC at 72 h was greater than 100 µM. Besides, the results for the EC50 with Human adenovirus 2 and with Vaccinia virus [2] were 6.2 µM and greater than 100 µM, respectively.
For `CCn1c(=O)n(O)c(=O)c2cc(-c3cn(Cc4ccc([N+](=O)[O-])cc4)nn3)ccc21`, the MCC at 72 h in data set [1] was greater than 100 µM. Moreover, the results for the “Ratio EC50” value with Vaccinia virus [3] and with Vaccinia virus [4] were 15 and 8 - 15, respectively. Besides, the EC50 is greater than 100 µM with Human adenovirus 2 and 1.7 µM in the data set on Vaccinia virus [2].
Consider `Cn1c(=O)n(O)c(=O)c2cc(-c3cn(Cc4ccc(F)c(F)c4)nn3)ccc21`, for which the MCC at 72 h in data set [1] came out at 100 µM. Further, the values for the EC50 in the data set with Human adenovirus 2 and in the data set with Vaccinia virus [2] were greater than 100 µM and 5 µM, respectively.
Regarding `Cn1c(=O)n(O)c(=O)c2cc(-c3cn(Cc4ccc(F)cc4F)nn3)ccc21`, the MCC at 72 h in data set [1] was determined as 100 µM. For the same molecule, the EC50 with Human adenovirus 2 and in the data set with Vaccinia virus [2] was greater than 100 µM throughout.
Regarding `CCn1c(=O)n(O)c(=O)c2cc(-c3cn(Cc4ccc(F)c(F)c4)nn3)ccc21`, the MCC at 72 h in data set [1] amounted to 20 µM. In addition, the EC50 is greater than 100 µM in the data set on Human adenovirus 2 and 1.9 µM with Vaccinia virus [2].
The corresponding values for `CCn1c(=O)n(O)c(=O)c2cc(-c3cn(Cc4ccccc4F)nn3)ccc21` are greater than 100 µM, 6.5 µM and greater than 100 µM.
The matching figures for `Cc1ccccc1Cn1cc(-c2ccc3c(c2)c(=O)n(O)c(=O)n3C)nn1`: 100 µM, greater than 100 µM and greater than 100 µM.
`CCn1c(=O)n(O)c(=O)c2cc(-c3cn(Cc4ccccc4C)nn3)ccc21`: the MCC at 72 h in data set [1] was 20 µM. In addition, the EC50 in the data set on Human adenovirus 2 and with Vaccinia virus [2] was greater than 100 µM in each case.
For the molecule `CCn1c(=O)n(O)c(=O)c2cc(-c3cn(Cc4ccc(F)cc4)nn3)ccc21`, the MCC at 72 h in data set [1] came to 100 µM. The EC50 with Human adenovirus 2 and in the data set on Vaccinia virus [2] was greater than 100 µM throughout.
In the case of `CCn1c(=O)n(O)c(=O)c2cc(-c3cn(Cc4ccc(C#N)cc4)nn3)ccc21`, the MCC at 72 h in data set [1] is greater than 100 µM. In addition, the results for the EC50 in the data set with Human adenovirus 2 and with Vaccinia virus [2] were greater than 100 µM and 15 µM, respectively.
With `O=c1[nH]c(=O)n([C@H]2C[C@H](O)[C@@H](CO)O2)cc1/C=C/Br` [BRIVUDINE], the MCC at 72 h in data set [1] was greater than 250 µM. The EC50 in the data set on Vaccinia virus [2] came out at 15 µM.
Take `Cn1c(=O)n(O)c(=O)c2cc(-c3cn(Cc4cccc(F)c4)nn3)ccc21`: the MCC at 72 h in data set [1] was greater than 100 µM. In addition, the EC50 in the data set on Human adenovirus 2 and in the data set on Vaccinia virus [2] was greater than 100 µM each time.
For `COc1ccc(Cn2cc(-c3ccc4c(c3)c(=O)n(O)c(=O)n4C)nn2)cc1`, the MCC at 72 h in data set [1] is greater than 100 µM. The EC50 with Human adenovirus 2 is 12 µM; in the data set on Vaccinia virus [2], greater than 100 µM.
Regarding `Cn1c(=O)n(O)c(=O)c2cc(-c3cn(Cc4c(F)cccc4F)nn3)ccc21`, the MCC at 72 h in data set [1] is 100 µM. The EC50 with Human adenovirus 2 and with Vaccinia virus [2] was greater than 100 µM each time.
`Cn1c(=O)n(O)c(=O)c2cc(-c3cn(Cc4cc(F)ccc4F)nn3)ccc21`: in data set [1], the MCC at 72 h is greater than 100 µM. For the same molecule, the EC50 in the data set with Human adenovirus 2 and in the data set with Vaccinia virus [2] was greater than 100 µM in each case.
